We go through 23 compounds from the M2OR odorant receptor database.

What all share (details): stereoisomer not certain
One assay concerns the target T1, OR1A1 (Homo sapiens) (UniProt Q9P1Q5).
T1 sequence (whole entry): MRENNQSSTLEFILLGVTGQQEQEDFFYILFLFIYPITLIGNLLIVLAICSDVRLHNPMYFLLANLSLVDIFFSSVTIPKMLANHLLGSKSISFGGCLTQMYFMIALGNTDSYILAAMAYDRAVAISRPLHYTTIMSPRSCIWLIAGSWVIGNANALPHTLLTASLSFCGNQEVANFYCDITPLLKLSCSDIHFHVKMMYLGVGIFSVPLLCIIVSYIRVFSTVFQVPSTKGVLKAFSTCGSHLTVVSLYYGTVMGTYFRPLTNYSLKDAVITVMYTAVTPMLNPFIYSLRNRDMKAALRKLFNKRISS
The gist of the method:
(§1)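 Each receptor–molecule pair is labelled responsive or non-responsive (inactive) according to whether the original authors judged the measured signal statistically different from baseline. The data were taken from the main text and supplementary material of published papers and checked for typos and inconsistencies. Assay methods differed by source, with transient luciferase assays in mammalian cell lines being common.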

For the next assay, the target named is OR13G1 (Homo sapiens) (UniProt Q8NGZ3). The gist of the method:
as §1

Another assay addresses OR13H1 (Homo sapiens) (UniProt Q8NG92). The gist of the method:
as §1

Another assay addresses OR13J1 (Homo sapiens) (UniProt Q8NGT2). In outline:
as §1

In another assay the target is OR14A16 (Homo sapiens) (UniProt Q8NHC5). In outline:
as §1

The target of the next assay is OR14A2 (Homo sapiens) (UniProt Q96R54). In outline: as §1
A further assay concerns the target OR14C36 (Homo sapiens) (UniProt Q8NHC7). The gist of the method:
as §1

For the next assay, the target named is OR14I1 (Homo sapiens) (UniProt A6ND48). In outline: as §1
A further assay addresses OR14J1 (Homo sapiens) (UniProt Q9UGF5). In outline:
as §1

In a further assay the target is OR14K1 (Homo sapiens) (UniProt Q8NGZ2). The gist of the method: as §1
In a further assay the target is T2, OR1A2 (Homo sapiens) (UniProt Q9Y585).
T2 sequence (whole entry): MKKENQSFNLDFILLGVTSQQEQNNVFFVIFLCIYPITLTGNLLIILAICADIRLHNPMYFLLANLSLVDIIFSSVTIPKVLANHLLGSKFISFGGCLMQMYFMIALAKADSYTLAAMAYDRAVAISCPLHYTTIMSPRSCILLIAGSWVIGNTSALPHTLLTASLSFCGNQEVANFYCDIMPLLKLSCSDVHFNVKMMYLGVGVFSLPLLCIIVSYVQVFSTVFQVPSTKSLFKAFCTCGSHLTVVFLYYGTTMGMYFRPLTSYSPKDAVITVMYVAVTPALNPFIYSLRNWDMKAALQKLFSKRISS
In outline:
as §1

The next assay relates to OR1A2 G256C W293C. In outline:
as §1

In another assay the test system is OR1B1. In outline:
as §1

A further assay addresses OR1C1 (Homo sapiens) (UniProt Q15619). In outline:
as §1

The next assay concerns the target T3, OR1D2 (Homo sapiens) (UniProt P34982).
T3 sequence (whole entry): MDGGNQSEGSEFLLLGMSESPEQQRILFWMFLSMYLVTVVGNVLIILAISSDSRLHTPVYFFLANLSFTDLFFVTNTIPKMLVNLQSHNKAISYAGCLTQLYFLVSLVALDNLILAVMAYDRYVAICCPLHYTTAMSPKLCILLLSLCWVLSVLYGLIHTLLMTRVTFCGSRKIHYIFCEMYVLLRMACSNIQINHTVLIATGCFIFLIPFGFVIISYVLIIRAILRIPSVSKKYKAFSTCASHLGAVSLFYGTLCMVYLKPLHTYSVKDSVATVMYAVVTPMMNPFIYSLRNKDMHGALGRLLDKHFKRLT
In outline: as §1

In another assay the target is OR1D5 (Homo sapiens) (UniProt P58170). In outline: as §1
Another assay deals with OR1E1 (Homo sapiens) (UniProt P30953). The gist of the method:
as §1

The target in the next assay is OR1E2 (Homo sapiens) (UniProt P47887). The gist of the method:
as §1

The next assay has as its system OR1E2. In outline:
as §1

A further assay has as its target OR1D4 (Homo sapiens) (UniProt P47884). The gist of the method:
as §1

Each structure is given as a SMILES string.
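Note: active if original authors judged signal statistically different from baseline.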

OR14A2 (Homo sapiens), sequence (Q96R54 whole entry): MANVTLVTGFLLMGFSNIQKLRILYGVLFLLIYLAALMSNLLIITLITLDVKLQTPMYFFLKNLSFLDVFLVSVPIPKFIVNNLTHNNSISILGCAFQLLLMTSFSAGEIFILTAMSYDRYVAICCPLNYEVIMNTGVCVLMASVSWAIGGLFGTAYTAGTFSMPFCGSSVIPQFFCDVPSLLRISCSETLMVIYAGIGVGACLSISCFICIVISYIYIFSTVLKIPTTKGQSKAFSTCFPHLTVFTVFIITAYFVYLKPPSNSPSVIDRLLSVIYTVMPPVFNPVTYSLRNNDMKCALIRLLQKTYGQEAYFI
OR14C36 (Homo sapiens), sequence (Q8NHC7 whole entry): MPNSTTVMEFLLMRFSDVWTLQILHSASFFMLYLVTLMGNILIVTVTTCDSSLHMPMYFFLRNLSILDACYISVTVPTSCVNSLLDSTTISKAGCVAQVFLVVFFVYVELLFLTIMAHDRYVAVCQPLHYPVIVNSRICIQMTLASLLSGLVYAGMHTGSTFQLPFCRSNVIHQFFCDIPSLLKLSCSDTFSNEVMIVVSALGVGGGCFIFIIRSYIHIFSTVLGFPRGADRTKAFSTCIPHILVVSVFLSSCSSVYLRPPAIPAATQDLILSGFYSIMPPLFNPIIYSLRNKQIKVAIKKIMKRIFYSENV
OR13G1 (Homo sapiens), sequence (Q8NGZ3 whole entry): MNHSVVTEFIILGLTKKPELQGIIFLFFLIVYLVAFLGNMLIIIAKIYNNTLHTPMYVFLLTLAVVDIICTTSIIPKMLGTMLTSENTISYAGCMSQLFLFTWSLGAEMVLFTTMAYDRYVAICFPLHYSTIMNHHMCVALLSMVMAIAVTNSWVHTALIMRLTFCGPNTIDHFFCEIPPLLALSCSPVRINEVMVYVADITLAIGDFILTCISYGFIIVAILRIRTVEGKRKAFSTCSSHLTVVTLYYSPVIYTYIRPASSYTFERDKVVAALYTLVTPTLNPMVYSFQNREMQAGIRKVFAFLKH
OR14A16 (Homo sapiens), sequence (Q8NHC5 whole entry): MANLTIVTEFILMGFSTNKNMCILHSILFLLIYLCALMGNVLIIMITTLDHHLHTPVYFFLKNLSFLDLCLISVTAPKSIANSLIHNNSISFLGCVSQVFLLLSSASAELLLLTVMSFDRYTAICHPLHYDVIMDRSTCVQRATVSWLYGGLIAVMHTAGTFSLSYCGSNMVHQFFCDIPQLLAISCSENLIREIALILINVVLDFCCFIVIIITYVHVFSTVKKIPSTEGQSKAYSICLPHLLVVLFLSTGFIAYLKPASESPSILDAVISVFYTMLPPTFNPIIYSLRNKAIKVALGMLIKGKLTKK
OR1B1, sequence (as listed by the source): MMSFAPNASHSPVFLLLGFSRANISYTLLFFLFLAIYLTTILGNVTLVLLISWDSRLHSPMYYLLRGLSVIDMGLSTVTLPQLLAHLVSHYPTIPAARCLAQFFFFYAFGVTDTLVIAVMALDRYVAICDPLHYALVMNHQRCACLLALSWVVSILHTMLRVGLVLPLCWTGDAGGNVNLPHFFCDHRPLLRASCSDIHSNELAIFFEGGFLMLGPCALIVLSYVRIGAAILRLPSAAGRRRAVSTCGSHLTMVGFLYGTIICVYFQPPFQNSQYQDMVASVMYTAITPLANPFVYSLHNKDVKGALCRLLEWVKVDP
OR1D5 (Homo sapiens), sequence (P58170 whole entry): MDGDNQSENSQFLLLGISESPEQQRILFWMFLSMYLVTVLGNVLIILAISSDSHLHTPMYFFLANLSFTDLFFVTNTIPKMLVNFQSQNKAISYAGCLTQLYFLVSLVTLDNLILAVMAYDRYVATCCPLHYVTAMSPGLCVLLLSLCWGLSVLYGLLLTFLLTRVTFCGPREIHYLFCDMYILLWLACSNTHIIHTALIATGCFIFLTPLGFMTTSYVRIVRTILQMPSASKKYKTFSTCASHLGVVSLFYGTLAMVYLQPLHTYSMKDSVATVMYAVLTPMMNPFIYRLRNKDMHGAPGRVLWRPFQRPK
OR13H1 (Homo sapiens), sequence (Q8NG92 whole entry): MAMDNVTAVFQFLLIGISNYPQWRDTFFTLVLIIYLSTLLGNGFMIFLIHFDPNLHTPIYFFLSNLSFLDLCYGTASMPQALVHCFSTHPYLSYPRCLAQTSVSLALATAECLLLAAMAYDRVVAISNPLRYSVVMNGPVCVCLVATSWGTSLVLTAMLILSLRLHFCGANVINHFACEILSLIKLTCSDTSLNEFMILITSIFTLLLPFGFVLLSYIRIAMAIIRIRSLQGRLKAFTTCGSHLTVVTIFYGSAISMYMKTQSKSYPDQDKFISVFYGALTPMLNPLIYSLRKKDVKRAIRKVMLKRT
OR1E2 (Homo sapiens), sequence (P47887 whole entry): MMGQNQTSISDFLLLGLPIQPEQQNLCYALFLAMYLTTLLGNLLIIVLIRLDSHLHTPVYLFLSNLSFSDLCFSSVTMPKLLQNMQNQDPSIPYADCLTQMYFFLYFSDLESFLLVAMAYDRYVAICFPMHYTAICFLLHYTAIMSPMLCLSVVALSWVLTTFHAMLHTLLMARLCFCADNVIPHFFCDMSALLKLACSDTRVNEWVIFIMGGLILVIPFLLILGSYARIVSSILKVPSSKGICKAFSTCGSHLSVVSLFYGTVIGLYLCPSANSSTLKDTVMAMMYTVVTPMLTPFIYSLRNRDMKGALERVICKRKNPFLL
OR14K1 (Homo sapiens), sequence (Q8NGZ2 whole entry): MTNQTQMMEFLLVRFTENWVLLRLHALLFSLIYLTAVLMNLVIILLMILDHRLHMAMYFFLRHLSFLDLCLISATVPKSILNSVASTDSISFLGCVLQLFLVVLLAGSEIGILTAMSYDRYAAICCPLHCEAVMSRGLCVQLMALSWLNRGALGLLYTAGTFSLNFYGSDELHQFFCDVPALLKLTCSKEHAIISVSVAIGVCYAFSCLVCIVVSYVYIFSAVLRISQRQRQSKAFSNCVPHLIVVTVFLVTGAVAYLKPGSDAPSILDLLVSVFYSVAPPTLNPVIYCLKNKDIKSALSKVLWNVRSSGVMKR
OR14I1 (Homo sapiens), sequence (A6ND48 whole entry): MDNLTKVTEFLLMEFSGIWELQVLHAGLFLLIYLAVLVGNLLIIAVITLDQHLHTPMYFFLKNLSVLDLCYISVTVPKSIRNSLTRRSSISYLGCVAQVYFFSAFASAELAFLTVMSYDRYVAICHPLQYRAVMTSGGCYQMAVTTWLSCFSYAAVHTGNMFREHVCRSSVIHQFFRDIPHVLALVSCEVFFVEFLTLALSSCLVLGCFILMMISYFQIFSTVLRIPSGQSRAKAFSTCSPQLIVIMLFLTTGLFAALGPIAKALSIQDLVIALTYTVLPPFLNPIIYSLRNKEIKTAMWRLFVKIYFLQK
OR1C1 (Homo sapiens), sequence (Q15619 whole entry): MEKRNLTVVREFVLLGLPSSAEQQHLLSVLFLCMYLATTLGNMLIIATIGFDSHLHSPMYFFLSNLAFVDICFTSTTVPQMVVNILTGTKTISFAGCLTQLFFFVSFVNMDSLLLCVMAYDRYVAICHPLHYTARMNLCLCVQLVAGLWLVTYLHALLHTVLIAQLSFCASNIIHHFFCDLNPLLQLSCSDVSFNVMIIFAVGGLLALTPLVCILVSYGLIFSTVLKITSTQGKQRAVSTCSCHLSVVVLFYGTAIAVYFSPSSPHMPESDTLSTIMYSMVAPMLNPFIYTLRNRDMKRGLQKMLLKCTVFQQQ
OR13J1 (Homo sapiens), sequence (Q8NGT2 whole entry): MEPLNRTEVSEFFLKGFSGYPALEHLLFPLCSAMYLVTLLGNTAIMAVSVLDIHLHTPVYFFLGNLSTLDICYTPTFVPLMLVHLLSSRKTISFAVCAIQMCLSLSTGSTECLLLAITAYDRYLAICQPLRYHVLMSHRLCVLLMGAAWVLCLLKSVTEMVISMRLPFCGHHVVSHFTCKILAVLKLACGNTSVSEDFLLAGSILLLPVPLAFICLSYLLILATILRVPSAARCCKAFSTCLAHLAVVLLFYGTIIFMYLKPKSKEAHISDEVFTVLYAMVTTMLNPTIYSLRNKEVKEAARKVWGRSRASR
OR14J1 (Homo sapiens), sequence (Q9UGF5 whole entry): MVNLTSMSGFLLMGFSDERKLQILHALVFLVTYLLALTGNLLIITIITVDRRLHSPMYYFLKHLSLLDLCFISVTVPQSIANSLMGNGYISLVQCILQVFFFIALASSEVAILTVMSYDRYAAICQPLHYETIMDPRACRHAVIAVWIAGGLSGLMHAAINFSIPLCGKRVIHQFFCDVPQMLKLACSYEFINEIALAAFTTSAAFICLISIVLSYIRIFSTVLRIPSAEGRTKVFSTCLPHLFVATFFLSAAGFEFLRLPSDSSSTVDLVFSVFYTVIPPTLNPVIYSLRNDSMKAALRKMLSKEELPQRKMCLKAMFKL
OR1E2, sequence (as listed by the source): as the sequence (P47887 whole entry) above, with C27R counted along it
OR1E1 (Homo sapiens), sequence (P30953 whole entry): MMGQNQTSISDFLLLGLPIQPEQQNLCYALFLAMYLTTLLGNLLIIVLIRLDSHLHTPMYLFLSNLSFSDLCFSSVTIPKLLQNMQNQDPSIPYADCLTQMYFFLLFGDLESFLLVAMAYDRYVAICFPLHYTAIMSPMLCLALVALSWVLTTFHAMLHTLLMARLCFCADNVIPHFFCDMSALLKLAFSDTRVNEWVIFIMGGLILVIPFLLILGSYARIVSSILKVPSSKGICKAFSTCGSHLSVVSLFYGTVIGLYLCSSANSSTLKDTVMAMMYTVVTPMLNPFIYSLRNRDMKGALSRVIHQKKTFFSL
OR1D4 (Homo sapiens), sequence (P47884 whole entry): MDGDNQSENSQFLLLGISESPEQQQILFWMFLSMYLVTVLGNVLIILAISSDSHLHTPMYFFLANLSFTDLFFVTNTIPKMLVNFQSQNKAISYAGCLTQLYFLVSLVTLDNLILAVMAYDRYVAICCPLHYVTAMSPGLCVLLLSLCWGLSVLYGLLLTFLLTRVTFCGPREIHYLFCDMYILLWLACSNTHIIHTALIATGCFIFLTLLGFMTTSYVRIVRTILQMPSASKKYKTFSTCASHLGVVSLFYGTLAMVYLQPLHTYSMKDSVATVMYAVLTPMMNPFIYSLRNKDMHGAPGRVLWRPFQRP

With `Cc1ccc(O)c(C)c1`, in the assay with OR1A1 (Homo sapiens), the “odorant receptor agonist call” value is “inactive”.
As to `C=CCOC(=O)Cc1ccccc1`, the “odorant receptor agonist call” value in the assay with OR13G1 (Homo sapiens), in the assay with OR13H1 (Homo sapiens), with OR13J1 (Homo sapiens), with OR14A16 (Homo sapiens), with OR14A2 (Homo sapiens) and with OR14C36 (Homo sapiens) was “inactive” in each case. In addition, the “odorant receptor agonist call” value with OR14I1 (Homo sapiens), with OR14J1 (Homo sapiens), in the assay with OR14K1 (Homo sapiens), with OR1A2 (Homo sapiens), in the assay with OR1A2 G256C W293C and in the assay on OR1B1 was “inactive” in each case. Besides, the “odorant receptor agonist call” value with OR1C1 (Homo sapiens), with OR1D2 (Homo sapiens), in the assay with OR1D5 (Homo sapiens), with OR1E1 (Homo sapiens), in the assay with OR1E2 (Homo sapiens) and in the assay with OR1E2 was “inactive” each time. In the assay with OR1A1 (Homo sapiens), the “odorant receptor agonist call” value is “active”.
Take `O=Cc1ccccc1`: the “odorant receptor agonist call” value with OR1D2 (Homo sapiens) is “inactive”.
`CCOC(=O)Cc1ccccc1`: the “odorant receptor agonist call” value in the assay with OR1A1 (Homo sapiens) was “active”.
On to `O=CC=Cc1ccccc1`, for which the “odorant receptor agonist call” value with OR1D2 (Homo sapiens) is “inactive”.
Regarding `Cc1ccccc1O`, in the assay with OR1A1 (Homo sapiens), the “odorant receptor agonist call” value is “inactive”.
On to `CCCCCCC(Br)C(=O)O` (centres undefined), for which the “odorant receptor agonist call” value with OR1A1 (Homo sapiens) and in the assay with OR1A2 (Homo sapiens) was “inactive” in each case.
In the case of `CCC1CCC(=O)O1` (centres undefined), the “odorant receptor agonist call” value with OR1A1 (Homo sapiens) is “inactive”.
As for `O=C([O-])Cc1ccccc1`, the “odorant receptor agonist call” value in the assay with OR1A1 (Homo sapiens) and with OR1A2 (Homo sapiens) was “inactive” throughout.
Regarding `ClC=CCl`, the “odorant receptor agonist call” value with OR1A1 (Homo sapiens) and with OR1A2 (Homo sapiens) was “inactive” each time.
On to `SCc1ccco1`, for which the “odorant receptor agonist call” value in the assay with OR1A1 (Homo sapiens) is “inactive”.
Consider `C=CCSSCC=C`, for which, in the assay with OR1A1 (Homo sapiens), the “odorant receptor agonist call” value was “inactive”.
As to `CCCC(Br)C(=O)O` (centres undefined), the “odorant receptor agonist call” value with OR1A1 (Homo sapiens) and in the assay with OR1A2 (Homo sapiens) was “inactive” in each case.
As to `O=c1cc(O)c2ccccc2o1`, in the assay with OR1A1 (Homo sapiens), the “odorant receptor agonist call” value is “inactive”.
With `CCCCC(Br)C(=O)O` (centres undefined), the “odorant receptor agonist call” value with OR1A1 (Homo sapiens) and with OR1A2 (Homo sapiens) was “inactive” throughout.
As to `C=CCc1ccccc1`, in the assay with OR1A1 (Homo sapiens), the “odorant receptor agonist call” value was “inactive”.
As to `Cc1c([N+](=O)[O-])c(C)c([N+](=O)[O-])c(C(C)(C)C)c1[N+](=O)[O-]`, the “odorant receptor agonist call” value in the assay with OR13G1 (Homo sapiens), with OR13H1 (Homo sapiens), with OR13J1 (Homo sapiens), with OR14A16 (Homo sapiens), with OR14A2 (Homo sapiens) and with OR14C36 (Homo sapiens) was “inactive” each time. Also, the “odorant receptor agonist call” value in the assay with OR14I1 (Homo sapiens), with OR14J1 (Homo sapiens), with OR14K1 (Homo sapiens), with OR1A2 (Homo sapiens), in the assay on OR1B1 and with OR1C1 (Homo sapiens) was “inactive” in each case. Further, the “odorant receptor agonist call” value with OR1D4 (Homo sapiens), in the assay with OR1D5 (Homo sapiens) and in the assay with OR1E2 (Homo sapiens) was “inactive” throughout. The “odorant receptor agonist call” value with OR1A1 (Homo sapiens) is “active”.
For the compound `COc1ccc(C=O)cc1`, the “odorant receptor agonist call” value in the assay with OR1A1 (Homo sapiens) is “inactive”.
Turning to `CC(C=O)Cc1ccc2c(c1)OCO2` (centres undefined), the “odorant receptor agonist call” value with OR1A1 (Homo sapiens) and with OR1A2 (Homo sapiens) was “active” each time. For the same compound, the “odorant receptor agonist call” value in the assay with OR1D2 (Homo sapiens) was “inactive”.
`O=C(O)Cc1ccccc1`: the “odorant receptor agonist call” value with OR1A1 (Homo sapiens) was “inactive”.
On the same count and under the same terms, next, `CSSC`: “inactive”.
`C=CCc1ccc(OC)cc1`: the “odorant receptor agonist call” value with OR1A1 (Homo sapiens) was “active”.
`CCC(Br)C(=O)O` (centres undefined): the “odorant receptor agonist call” value with OR1A1 (Homo sapiens) and with OR1A2 (Homo sapiens) was “inactive” in each case.
